Bioassay records: PubChem BioAssay, NMMLSC
MEKK2wt PB1 HTS = raises or lowers MEK5 binding to wildtype human MEKK2 PB1 domain | Q9Y2U5 | bead flow cytometry, Alexa488-MEK5 binding to MEKK2 WT; actives lie on both sides | binding response (% of control), % at 10 µM | 290,000 compounds, 1.1% hits; in the data active means binding response below about 67% or above about 130%
MEKK2 mut-MEK5 = signal of MEK5 binding to mutant human MEKK2 PB1 domain; AID 1530; percent response, % at 10 µM; bead flow cytometry, Alexa488-MEK5 binding to MEKK2 mutant; 290,000 compounds, 0.35% hits; in the data active means percent response above about 24%, passing the limit was not always enough
MEKK3 PB1 HTS = raises or lowers MEK5 binding to the human MEKK3 PB1 domain | 290,000 compounds, 1.4% hits | bead-based flow cytometry, Alexa488-MEK5 binding to MEKK3; actives lie on both sides; 0 = blocked by unlabeled MEK5, 100 = vehicle | Q99759 | binding response (% of control), % at 10 µM;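 active means binding response more than 3 SD above or below the average of its plate-row segment, actives on both sides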;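 further: Alexa488 bead fluorescence after subtracting the streptavidin-only scavenger bead signal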
Target sequence (Q99759 whole entry, looked up, the tested form may be a part): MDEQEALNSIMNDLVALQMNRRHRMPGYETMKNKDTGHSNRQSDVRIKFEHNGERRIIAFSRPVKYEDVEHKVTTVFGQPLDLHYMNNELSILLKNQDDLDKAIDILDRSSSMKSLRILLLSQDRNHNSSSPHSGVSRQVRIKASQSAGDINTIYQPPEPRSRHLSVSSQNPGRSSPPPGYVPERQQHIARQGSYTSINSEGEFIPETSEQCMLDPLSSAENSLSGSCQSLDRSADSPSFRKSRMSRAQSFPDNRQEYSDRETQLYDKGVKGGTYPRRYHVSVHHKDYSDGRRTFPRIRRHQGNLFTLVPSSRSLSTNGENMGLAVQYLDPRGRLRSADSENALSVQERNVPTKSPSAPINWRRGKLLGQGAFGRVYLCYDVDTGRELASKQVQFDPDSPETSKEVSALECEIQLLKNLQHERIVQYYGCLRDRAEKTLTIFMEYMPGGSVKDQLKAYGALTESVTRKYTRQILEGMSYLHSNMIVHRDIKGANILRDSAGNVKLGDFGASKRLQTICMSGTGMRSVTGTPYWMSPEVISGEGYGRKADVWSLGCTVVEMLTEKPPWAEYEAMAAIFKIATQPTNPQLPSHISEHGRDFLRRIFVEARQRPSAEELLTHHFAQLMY
Arrestin-AP2 inh = blocks beta-arrestin peptide binding to AP2 adaptin; FITC-arrestin peptide / GST-AP2 beads, flow cytometry; AP2 beta2 appendage carries R879A mutation; inhibition, % at 10 µM; 340,000 compounds, 0.31% hits; AID 504490;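 active means inhibition above a set limit, near 3 SD of compounds lacking own fluorescence, cut at about 54% in these data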;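 further: plate controls were DMSO wells for no effect and 5 µM unlabelled arrestin peptide for full effect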
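Measured by: flow cytometry, FL1 (488/535 nm); Material: AP2 appendage R879A on GSH beads; Evaluation: percent response; Timing: pre-incubation 12 min, peptide binding 1 h, room temperature; Also added: 50 nM FITC-arrestin peptide; Medium: PBS with 0.05% Tween 20 and 0.1% BSA.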
MEKK2wt confirm = raises or lowers MEK5 binding to wildtype human MEKK2, retest; shares compounds with MEKK3 PB1 HTS; bead flow cytometry, Alexa488-MEK5 binding to MEKK2 WT; actives lie on both sides; binding response (% of control), % at 10 µM; 5,900 compounds, 2.4% hits; AID 1892; in the data active means binding response below about 16% or above about 210%; inactive means in between
MEKK2mut-MEK5 = signal of MEK5 binding to mutant human MEKK2, retest | bead flow cytometry, Alexa488-MEK5 binding to MEKK2 mutant | shares compounds with MEKK3 PB1 HTS | 5,900 compounds, 2% hits | percent response, % at 10 µM; in the data active means percent response mostly above about 71%, no sharp cut-off; inactive means mostly below about 38%;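 further: higher means compound restores mutant binding toward wildtype level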
MEKK3-MEK5 inh = confirmation of inhibitors of MEK5 binding to human MEKK3; binding response (% of control), % at 10 µM; bead flow cytometry, Alexa488-MEK5 binding to MEKK3; stronger effect = lower value; AID 1894; shares compounds with MEKK3 PB1 HTS; 5,900 compounds, 1.8% hits;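 active means binding response below 72% of control, or above a set upper limit, though filed actives all read lower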;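 further: 100% = DMSO only wells and 0% = binding blocked by excess unlabeled MEK5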
Numbers without * were called inactive; . = not tested or not shown; ! = a repeat was not active; [ ] = another dose, or the depositor's remark. Shown are actives, neighbours in structure and some others; about 2.3% of the full set was active somewhere.

SMILES | MEKK2wt PB1 HTS | MEKK2 mut-MEK5 | MEKK3 PB1 HTS | Arrestin-AP2 inh | MEKK2wt confirm | MEKK2mut-MEK5 | MEKK3-MEK5 inh
CC(=O)c1sccc1NC(=O)c1ccccc1C(=O)O | 95 | -2 | 100 | 32 | . | . | .
CNC(=O)CSc1nnc(-c2ccco2)n1-c1cc(C)ccc1C | 106 | 32* | 103 | -20 | 110 | 0 | 106
CC(=O)Nc1ccc(NC(=O)Nc2ccccc2)cc1 | 109 | 10 | 106 | 4 | . | . | .
COc1ccc(C2Nc3ccccc3C(=O)N2NS(=O)(=O)c2ccccc2)cc1OC (configuration not stated) | . | . | . | 11 | . | . | .
O=C(CSc1ccccc1F)NC(=O)c1ccccc1Br | . | . | . | 4 | . | . | .
O=C(CCCC(=O)N(CC(=O)NC1CCCC1)C1CCCC1)Nc1ccccn1 | 87 | -12 | 72*[inhibitor] | 6 | -1.0*[inhibitor] | -3 | 98
Cc1ccc(NC(=O)/C(C#N)=C/c2ccc(C)s2)c(C)c1 | 39*[inhibitor] | 13 | 109 | 0 | 105 | -2 | 101
O=C(CN1CCCCC1)NC(=O)NC1CCCC1 | 104 | -1 | 117 | -8 | . | . | .
COc1ccc(CN2CCC(n3nccc3NC(=O)c3cccc(F)c3)CC2)cc1O | 109 | 3 | 99 | -8 | . | . | .
CCOC(=O)c1cccc(-n2c(C)nc3ccccc3c2=O)c1 | 105 | 3 | 102 | 23 | . | . | .
CN1c2ccccc2C(O)=C(C(=S)Nc2ccc(F)c(Cl)c2)S1(=O)=O | 129 | 8 | 130* | 16 | 96 | 9 | 103
Cc1csc2c(NCCCN3CCOCC3)ncnc12 | 136 | 27 | 137* | -10 | 104 | 3 | 104
Cc1ccc(S(=O)(=O)N2CCN(C(=O)COC(=O)CSc3ccc(C)c(C)c3)CC2)c(C)c1 | . | . | . | -13 | . | . | .
C[C@]12c3[nH]c4cc(-c5ccco5)ccc4c3CCN1C(=O)[C@@H](CC(=O)NCc1ccco1)C[C@@H]2C(=O)N1CCOCC1 | . | . | . | 5 | . | . | .
Cc1nc2cc(NC(=O)N3CCCC3)ccc2n1C | 77 | -13 | 90 | 19 | . | . | .
CCOc1cc(NC(=S)NCC2CCCO2)c(OCC)cc1NC(=O)c1ccc(OC)cc1 (configuration not stated) | 106 | 1 | 130* | -1 | 96 | -1 | 103
O=C(NCc1ccccc1Cl)c1ccc2c(c1)OCO2 | 101 | 8 | 102 | 8 | . | . | .
COc1ccc(S(=O)(=O)N(C)c2ccc(C(=O)N3CCC(C(N)=O)CC3)cc2)cc1OC | 98 | 0 | 96 | 2 | . | . | .
CC1Oc2ccccc2N(CC(=O)N2CCCCCC2)C1=O (configuration not stated) | 99 | -3 | 100 | 47 | . | . | .
O=C(NCc1ccco1)c1ccc(Cn2c(=O)c3ccccc3n(Cc3ccc(Cl)cc3)c2=O)cc1 | 122 | 8 | 133* | 24 | 108 | 3 | 105
CC1=C(C(=O)OCCOc2ccccc2)C(c2coc3ccccc3c2=O)C2=C(CCCC2=O)N1 (configuration not stated) | 81 | -2 | 69*[inhibitor] | -10 | 103 | -4 | 101
Cc1ccc(C(=O)C[n+]2cc(Br)cc(Br)c2)cc1[N+](=O)[O-] | 101 | 51* | 104 | 1 | 111 | 2 | 98
C=CCN(C#N)c1nc(OC)nc(N2CCCC2)n1 | 130 | 11 | 130* | -5 | 85 | -7 | 80
Cc1csc2cc(-c3cccc([N+](=O)[O-])c3)c(-c3cccc([N+](=O)[O-])c3)c[n+]12 | 108 | 1 | 103 | 10 | . | . | .
COC(=O)Cn1c(N2CCCC2)nc2c1c(=O)n(C)c(=O)n2C | 115 | 30* | 112 | -13 | 101 | -3 | 101
